Assay results: ChEMBL document CHEMBL1156702, “Synthesis and molecular modelling of unsaturated exomethylene pyranonucleoside analogues with antitumor and antiviral activities” (Eur J Med Chem, 2008)

Tests used:
[1] = Cytotoxicity against human H4 cells after 72 hrs; assay type: cell-based
In short: (§1)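 Cells kept in DMEM with 5% foetal calf serum, L-glutamine, penicillin/streptomycin at 37 °C, 5% CO2. Seeded cells exposed to 3-fold serial dilutions (starting 0.5 mg/mL; DMSO stock, final DMSO <0.1%) for 72 h at 37 °C. Treated wells (n=2) compared with controls (n=24). CC50 taken from concentration-effect curve.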

[2] = Cytotoxicity against human Caco-2 cells after 72 hrs; assay type: cell-based; in short: as §1
[3] = Ratio of CC50 for human Caco-2 cells to IC50 for rotavirus RF assessed by inhibition of infectivity following virus attachment

Question: With C=C1[C@@H](CO)O[C@H](n2ccc(=O)[nH]c2=O)[C@@H](O)[C@H]1O as the molecule, how does the CC50 at 72 h [1] read?
Answer: The CC50 at 72 h was 1850 µM.

Question: With O=C1C=C[C@@H](n2ccc(=O)[nH]c2=O)O[C@@H]1CO as the molecule, how does the CC50 at 72 h [1] read?
Answer: Its CC50 at 72 h is 2100 µM.

Question: For C=C1C=C[C@@H](n2ccc(=O)[nH]c2=O)O[C@@H]1CO, which CC50 at 72 h [1] is on record?
Answer: Its CC50 at 72 h is 2120 µM.

Question: Which CC50 at 72 h [1] does the source give for C=C1C=C[C@@H](n2ccc(=O)[nH]c2=O)O[C@@H]1COC(c1ccccc1)(c1ccccc1)c1ccccc1 here?
Answer: Its CC50 at 72 h is 1040 µM.

Question: Which results are given for Cc1cn([C@H]2C[C@H](N=[N+]=[N-])[C@@H](CO)O2)c(=O)[nH]c1=O [ZIDOVUDINE]?
Answer: CC50 at 72 h [2]: 56.1 µM; Ratio CC50/IC50 [3]: 2.5
